This is an account of results in ChEMBL document CHEMBL4020790, “Quinazolinone derivatives as inhibitors of homologous recombinase RAD51” (Bioorg Med Chem Lett, 2017).

Active and inactive are the calls of the source. The calls are words filed in the database; no cut-off is given here.

The target in experiment [1] is T1, DNA repair protein RAD51 homolog 1 (Homo sapiens) (UniProt Q06609).
T1 sequence (whole entry): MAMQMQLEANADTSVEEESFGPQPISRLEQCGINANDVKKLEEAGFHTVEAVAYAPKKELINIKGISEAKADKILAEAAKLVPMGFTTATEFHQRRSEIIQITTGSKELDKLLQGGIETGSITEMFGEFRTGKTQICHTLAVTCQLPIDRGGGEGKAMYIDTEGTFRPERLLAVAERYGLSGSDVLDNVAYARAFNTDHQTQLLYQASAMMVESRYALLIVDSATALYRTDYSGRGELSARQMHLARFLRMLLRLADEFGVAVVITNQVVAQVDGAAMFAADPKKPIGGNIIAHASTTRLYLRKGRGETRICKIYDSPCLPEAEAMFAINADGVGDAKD
Kind of experiment: Inhibition of RAD51 in human MDA-MB-231 cells assessed as reduction in DNA damage-induced RAD51 foci formation at 10 uM incubated for 16 hrs followed by 6-Gy gamma-irradiation measured after 6 hrs by immunofluoresent assay. It counts as cell-based. In a few lines:
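MDA-MB-231 cells given 10 μM compound, then 6 Gy irradiation; RAD51 foci scored by immunofluorescence, with the read-out taken as the ratio of RAD51-positive to γH2AX-positive cells.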

The test system of experiment [2] is MDA-MB-231. Nature of the experiment: Cytotoxicity against human MDA-MB-231 cells assessed as decrease in cell viability at 10 uM in presence of 6-Gy gamma-irradiation measured up to 120 hrs by CellTiter96 AQueous one solution cell proliferation assay. It is filed as functional, cell-based. The procedure, abridged: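 MDA-MB-231 cells given 10 μM compound with or without 6 Gy irradiation; proliferation followed over a 120 h time course and expressed as mean % proliferation from 3 independent experiments; area under the curve calculated from the proliferation data.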

The test system of experiment [3] is MDA-MB-231. Kind of experiment: Cytotoxicity against human MDA-MB-231 cells assessed as decrease in cell viability at 10 uM measured up to 120 hrs by CellTiter96 AQueous one solution cell proliferation assay. It is filed as functional, cell-based. The procedure, abridged: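 MDA-MB-231 cells exposed to 10 μM compound with or without 6 Gy irradiation; proliferation followed over a 120 h time course and expressed as mean % proliferation from 3 independent experiments; area under the curve derived from the proliferation data.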

Experiment [4] addresses T1, DNA repair protein RAD51 homolog 1 (Homo sapiens). Nature of the experiment: Binding affinity to recombinant human RAD51 at 100 uM by SPR method. In general terms: SPR reads the build-up and loss of mass on a sensor chip optically.
Experiment [5] concerns MCF-10A. Kind of experiment: Cytotoxicity against human MCF10A cells assessed as decrease in cell viability after 120 hrs by MTS assay. It counts as cell-based.
Experiment [6] relates to SUM-159-PT. Nature of the experiment: Cytotoxicity against human SUM159PT cells assessed as decrease in cell viability after 120 hrs by MTS assay. It is filed as functional, cell-based. For orientation: Formazan colour is commonly taken as a measure of viable cells.
Experiment [7] concerns MDA-MB-468. Kind of experiment: Cytotoxicity against human MDA-MB-468 cells assessed as decrease in cell viability after 120 hrs by MTS assay. It counts as functional, cell-based. The settings on record: MDA-MB-468, 120 h.
The subject of experiment [8] is BT-549. Nature of the experiment: Cytotoxicity against human BT549 cells assessed as decrease in cell viability after 120 hrs by MTS assay. It is filed as functional, cell-based. The settings on record: BT-549, 120 h.
In experiment [9] the test system is Hs-578T. Nature of the experiment: Cytotoxicity against human Hs578T cells assessed as decrease in cell viability after 120 hrs by MTS assay. It is filed as functional, cell-based.
Experiment [10] concerns MDA-MB-231. Kind of experiment: Cytotoxicity against human MDA-MB-231 cells assessed as decrease in cell viability after 120 hrs by MTS assay. The settings on record: MDA-MB-231, 120 h. It is filed as functional, cell-based.
The subject of experiment [11] is MDA-MB-436. Kind of experiment: Cytotoxicity against human MDA-MB-436 cells assessed as decrease in cell viability after 120 hrs by MTS assay. It counts as functional, cell-based. The settings on record: MDA-MB-436, 120 h.
Experiment [12] deals with HCC1937. Nature of the experiment: Cytotoxicity against human HCC1937 cells assessed as decrease in cell viability after 120 hrs by MTS assay. It is filed as functional, cell-based. The settings on record: HCC1937, 120 h.

As for `O=c1c2ccccc2nc(/C=C/c2cccnc2)n1CC1CCCCC1`, the inhibition result in experiment [1] was “Active”.
As a reminder, the IC50 is the concentration that gives 50% inhibition. Consider `O=c1c2ccccc2nc(/C=C/c2cccnc2)n1Cc1ccc(Cl)cc1`, for which the result in [2] and in experiment [4] was Active. For the same compound, the inhibition entry in [1] is “Active”. In addition, in experiment [3], the result was inactive. For the same compound, the IC50 in experiment [5] was 48.3 µM; in [6] it was 5.5 µM; in experiment [7] it was 5.7 µM; in experiment [8] it was 6.4 µM; in experiment [9] it was 4.2 µM; in experiment [10], 6.7 µM. Also, the figures for the IC50 in [11] and in [12] were 4.1 µM and 13.7 µM, respectively.
Consider `O=c1c2ccccc2nc(/C=C/c2cccnc2)n1Cc1ccccc1`, for which the outcome in experiment [2] was Active. In addition, the half-maximal inhibitory concentration (IC50) in [5] was found to be 47.7 µM; in experiment [6], 84.1 µM; in experiment [7], 10.2 µM; in experiment [8], 35.4 µM; in experiment [9], 9.6 µM; in experiment [10], 11.1 µM. The IC50 in experiment [11] stood at 5.7 µM; in experiment [12], 89.1 µM.
